Consider seven compounds from PMC5820113 (Neuropharmacology, 2017).

Each structure is given as a SMILES string. pKi: −log10 of the molar value. Where two headings read alike, the source gives them in different places.

The test system of data set [1] is METH self-administration. To be noted: cited from earlier work.
The next data set relates to sigma-1 receptors. Conditions: ref Cao et al, 2016, cited from earlier work; for sigma-1/DAT binding ratio: ratio of binding affinities, Hiranita et al, 2017.
Data set [2] deals with cocaine self-administration. To be noted: cited from earlier work.
Data set [3] deals with METH self-administration. The data set can be described thus: Intravenous METH self-administration, short access. Type of data set: in vivo, rat. Conditions: for reduction of METH intake: ShA rats (Supplemental Figure S2). The method in brief: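 Rats (225-275 g at start, reverse light cycle, free food/water) trained on i.v. METH, 10-15 sessions, then 10 FR1 sessions of 1 h (ShA) or 6 h (LgA) access. Test compound i.p. (vehicle up to 100 mg/kg), 30 min or 1 h pretreatment, then FR1 session; Latin-square, within-subjects. Mean ± SEM; ANOVA or paired t-test vs vehicle, Holm-Sidak.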

In data set [4] the test system is sucrose self-administration. To be noted: rats; ref Zhang et al, 2017; cited from earlier work.
The subject of data set [5] is locomotion. To be noted: cited from earlier work.
Data set [6] relates to saccharin self-administration. The data set can be described thus: Saccharin self-administration. Conditions: rats (Supplemental Figure S3). Type of data set: in vivo, rat.
A short description of data set [7]: Phase I metabolic stability in rat liver microsomes. Type of data set: in vitro ADME. Background: Microsomes from liver hold many membrane-bound enzymes, among them those of drug oxidation.
Data set [8] deals with locomotion. As to the kind of experiment: Locomotion during saccharin self-administration. Type of data set: in vivo, rat. Conditions: rats (Supplemental Figure S3).
The subject of data set [9] is cocaine-induced locomotion. To be noted: ref Zhang et al, 2017; cited from earlier work.
For another data set, the system named is brain stimulation reward. Conditions: cited from earlier work.
The conditions of data set [10]: mouse, previously conducted; ref Supplemental Material; cited from earlier work.
Data set [11] deals with cocaine-induced reinstatement. To be noted: ref Zhang et al, 2017; cited from earlier work.
For data set [12] the following is noted: ref Cao et al, 2016; cited from earlier work.
The target in data set [13] is dopamine transporter (DAT). To be noted: read-out: Ki, DAT affinity; ref Cao et al, 2016; Zhang et al, 2017; cited from earlier work.
Data set [14] in a line: Plasma and brain levels after single i.p. dose in rats. The class given is in vivo. To be noted: rat. Summed up:
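Rats given a single 10 mg/kg i.p. dose, freshly prepared in 10% DMSO and 10% Tween 80 diluted with sterile saline. At 30 and 120 min (n = 3 per time point), CO2 euthanasia. Heparinized cardiac-puncture blood was spun at once for plasma. Brain was dissected and flash-frozen at -80°C.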

The mark [15] stands for this setting: rats, ref Hiranita et al, 2014, 2017.
Where [16] appears, read: all doses tested i.p. (JJC8-088 3, 10, 30 mg/kg; JJC8-089 1, 3, 10, 30 mg/kg).
[17] abbreviates: 10 mg/kg i.p., 30 min post-administration.
The mark [18] stands for this setting: 10 mg/kg i.p., 2 h (120 min) post-administration.
Where [19] appears, read: 100 mg/kg i.p., 1 h pretreatment, vs vehicle.
The mark [20] stands for this setting: 10-30 mg/kg, ref Zhang et al (2017).

For the compound `NC(=O)C[S+]([O-])C(c1ccccc1)c1ccccc1` (racemic) [(±)-modafinil], in the data set on METH self-administration [1] (300 mg/kg, very high dose, ref Reichel and See (2012)), the METH self-administration result is on record as “significantly decreased”.

On to `CCCCN1[C@@H]2CC[C@H]1CC(OC(c1ccc(F)cc1)c1ccc(F)cc1)C2` (stereo partly drawn) [JHW 007, reference compound], for which the sigma-1/DAT binding ratio in the data set with sigma-1 receptors is 0.20-0.23. For the same compound, in data set [2] (setting [15]), the cocaine self-administration entry is given as “effectively block”. For the same compound, in the data set on METH self-administration [1] (setting [15]), the METH self-administration entry is given as “effectively block”.

Regarding `Fc1ccc(C(SCCNCCCc2ccccc2)c2ccc(F)cc2)cc1` [JJC8-016, N-[2-([bis(4-fluorophenyl)methyl]thio)ethyl]-3-phenylpropan-1-amine], in the data set with METH self-administration [3] (30 mg/kg i.p., vs vehicle), the “METH intake, LgA rats entire 6 h session” value was “significantly decreased”; the “METH intake, LgA rats first hour” value is recorded as “significantly decreased”; the “METH intake, ShA rats 1 h session” value is reported as “significantly decreased”. Besides, in the data set on METH self-administration [3] (LgA rats, 1 h time point (Supplemental Figure S2)), the reduction of self-administration is listed as above 50%. In the data set with METH self-administration [3], the “reduction of METH intake” value is given as above 50%. Further, the sucrose self-administration result in [4] is given as “reduce”. The locomotor activity entry in the data set on locomotion [5] (ref Zhang et al, 2017) is given as “without affecting”. The “saccharin (sweetened water) self-administration” value (shortened to “saccharin”) in data set [6] is reported as “significantly reduced”. Besides, in the data set with sigma-1 receptors, the “affinity for sigma-1 receptors” value is on record as “high affinities”. In data set [7], the half-life (commonly the time needed for the level to fall by half in the phase considered) stood at 9 min. Further, the cocaine self-administration entry in [2] (ref Zhang et al, 2017) is “effectively inhibited”. In the data set with locomotion [8], the locomotion result is on record as “without causing significant locomotor effects”. The cocaine-induced locomotion entry in data set [9] was “effectively inhibited”. For the same compound, in the data set with brain stimulation reward (ref Zhang et al, 2017), the intracranial self-stimulation result is reported as “without affecting”. The brain penetration result in data set [10] is listed as “good brain penetration”. Further, the cocaine-induced reinstatement result in data set [11] was “effectively inhibited”.

For `[O-][S+](CCN1CCN(CC(O)Cc2ccccc2)CC1)C(c1ccc(F)cc1)c1ccc(F)cc1` (stereo not drawn) [JJC8-088, 1-[4-(2-[(bis[4-fluorophenyl]methyl)sulfinyl]ethyl)piperazin-1-yl]-3-phenylpropan-2-ol], the “METH intake, LgA rats entire 6 h session” value in the data set on METH self-administration [3] (all doses tested i.p. (3, 10, 30 mg/kg)) is listed as “did not affect”. Further, the “METH intake, LgA rats first hour” value in the data set on METH self-administration [3] (setting [16]) was “did not significantly change”. In the data set with METH self-administration [3] (setting [16]), the “METH intake, ShA rats 1 h session” value is “did not significantly change”. Also, in data set [6], the “saccharin” value is given as “increased”. Also, in the data set with sigma-1 receptors, the sigma-1/DAT binding ratio was above 100. In addition, the pKi (commonly the negative decadic logarithm of the Ki, by convention in mol/L) at sigma-1 receptors (read-out: Ki, sigma1 receptors) is 6.47; in data set [13] it was 8.60. Also, the “t1/2 in mouse liver microsomes” value in [12] was 12.9 min. The half-life in [7] amounted to 39 min. The locomotion entry in the data set on locomotion [8] is listed as “increased”. The “levels in both brain and plasma” value in [14] (10 mg/kg i.p., 30 min and 2 h) was “low levels”. Besides, the figures for the brain level entry in [14] (setting [17]) and in data set [14] (setting [18]) were “very little” and “nearly undetectable”, respectively.

On to `CC(O)CN1CCN(CCSC(c2ccc(F)cc2)c2ccc(F)cc2)CC1` (stereo not drawn) [JJC8-089, 1-[4-(2-[(bis[4-fluorophenyl]methyl)thio]ethyl)piperazin-1-yl]propan-2-ol], for which the “METH intake, LgA rats entire 6 h session” value in the data set on METH self-administration [3] (30 mg/kg i.p., vs vehicle) is given as “significantly decreased”. Moreover, the “reduction of METH intake” value in the data set with METH self-administration [3] is listed as above 50%. Moreover, in the data set on METH self-administration [3] (setting [16]), the “METH intake, LgA rats first hour” value is on record as “only observed a group effect” and the “METH intake, ShA rats 1 h session” value is listed as “only observed a group effect”. Further, the “saccharin” value in data set [6] is “significantly reduced”. Besides, in the data set on sigma-1 receptors, the sigma-1/DAT binding ratio was 0.24 and the “affinity for sigma-1 receptors” value was “high affinities”. In [7], this compound displayed a half-life of 14 min. Further, the negative-log Ki (pKi) in [13] is 7.78. The locomotion result with locomotion [8] was “without causing significant locomotor effects”. The compound further had a brain level in [14] (setting [17]) of 7.6 ± 0.3 nmol/g. The same compound displayed a brain level in [14] (setting [18]) of 3.6 ± 0.7 nmol/g. Also, the Kp – broadly, tissue or fluid exposure divided by exposure in the circulation – in data set [14] (brain/plasma, ip, 10 mg/kg) lay in the range of 8 to 9.

As for `CC(O)CN1CCN(CC[S+]([O-])C(c2ccc(F)cc2)c2ccc(F)cc2)CC1` (stereo not drawn) [JJC8-091, 1-[4-(2-[(bis[4-fluorophenyl]methyl)sulfinyl]ethyl)piperazin-1-yl]propan-2-ol], the “METH intake, LgA rats entire 6 h session” value in the data set with METH self-administration [3] (10 mg/kg i.p., vs vehicle) is listed as “significant reduction”; in the data set with METH self-administration [3] (30 mg/kg i.p., vs vehicle), “significant reduction”; with METH self-administration [3] (56 mg/kg i.p., vs vehicle), “significant reduction”. For the same compound, the “METH intake, LgA rats first hour” value in the data set on METH self-administration [3] (56 mg/kg i.p., vs vehicle) was “decreased”. In addition, the “METH intake, ShA rats 1 h session” value in the data set on METH self-administration [3] (56 mg/kg i.p., vs vehicle) is recorded as “decreased”. The “saccharin” value in data set [6] is “significantly reduced”. The same compound yielded a half-life in [7] of 126 min. Besides, in [13], the negative-log Ki (pKi) was 6.54. In addition, the locomotion entry with locomotion [8] is “without causing significant locomotor effects”. The brain level in data set [14] (setting [17]) is 0.45 ± 0.18 nmol/g; in [14] (setting [18]), 0.30 ± 0.015 nmol/g.

As to `NC(=O)C[S@@+]([O-])C(c1ccccc1)c1ccccc1` [R-MOD, [R]-2-[(diphenylmethyl)sulfinyl]acetamide, reference compound], in the data set with METH self-administration [3] (setting [19]), the “METH intake, LgA rats first hour” value is recorded as “significantly decreased”. Further, in the data set with METH self-administration [3] (setting [19]), the “METH intake, ShA rats 1 h session” value is on record as “significantly decreased”. Further, the “METH intake, LgA rats entire 6 h session” value with METH self-administration [3] (100 mg/kg i.p., vs vehicle (p = 0.058)) is listed as “nonsignificant”. The “reduction of METH intake” value with METH self-administration [3] is given as above 50%. The locomotion entry is listed as “increased” in the data set with locomotion [5] (setting [20]) and “did not alter” in the data set with locomotion [8]. For the same compound, the “saccharin” value in data set [6] is “did not alter”. In [7], the half-life was 55 min. The brain stimulation reward entry with brain stimulation reward (setting [20]) is listed as “enhanced”.
